Experimental data from article PMC11840771 (ACS Omega, 2025).
Like-named read-outs stand apart in the source and are kept apart here.

Key:
[1] = tested on: SKOV3 (HER2-positive cell); experiment: MTT cell viability assay, SKOV3; assay type: cell-based, human; settings: read-out: cell inhibition IC50 SKOV3 (HER2-positive cell), 72 h, mean ± SD
Procedure, shortened: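 SKOV3 cells grown in DMEM at 37 °C, 5% CO2, seeded at 1 × 10^4 cells/well and left 16 h. Test compound from DMSO stock (final DMSO ≤1%) was added in complete medium, 2-fold dilutions from 100 μM, for 72 h. MTT added for 3 h at 37 °C, formazan dissolved in DMSO, read at 550/590 nm. Triplicate; IC50 by nonlinear regression.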

[2] = biological target: T1, HER2-TK (Homo sapiens, UniProt P04626); experiment: HER2-TK inhibitory activity assay; assay type: biochemical
T1 sequence (P04626 676-1255 limits assumed): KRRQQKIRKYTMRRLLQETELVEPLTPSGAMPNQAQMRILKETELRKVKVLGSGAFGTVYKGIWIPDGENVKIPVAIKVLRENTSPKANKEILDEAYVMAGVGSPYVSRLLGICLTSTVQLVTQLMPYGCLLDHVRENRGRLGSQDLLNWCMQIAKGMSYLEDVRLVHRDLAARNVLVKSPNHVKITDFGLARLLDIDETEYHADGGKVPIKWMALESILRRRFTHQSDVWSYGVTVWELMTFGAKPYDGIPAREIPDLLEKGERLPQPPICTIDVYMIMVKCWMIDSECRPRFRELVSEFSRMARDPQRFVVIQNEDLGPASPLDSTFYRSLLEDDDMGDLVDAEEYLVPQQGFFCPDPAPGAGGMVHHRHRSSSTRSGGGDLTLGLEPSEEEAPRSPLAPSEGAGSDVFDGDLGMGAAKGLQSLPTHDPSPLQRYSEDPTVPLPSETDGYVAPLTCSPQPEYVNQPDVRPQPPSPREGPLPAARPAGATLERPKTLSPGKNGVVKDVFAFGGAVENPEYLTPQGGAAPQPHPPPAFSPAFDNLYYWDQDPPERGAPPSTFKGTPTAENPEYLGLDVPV

[3] = biological target: T1, HER2-TK; experiment: SPR kinetic analysis of binding to immobilized HER2-TK
[4] = SPR, PBS pH 7.4 with 5% DMSO, mean ± SD

SMILES | IC50 [1] [µM] | IC50 [2] [nM] | Kd [3] [µM] | kd [3, 4] | ka [3, 4] | kon ([3]; read-out: association rate constant (ka)) [M⁻¹ s⁻¹] | kd ([3]; SPR) | kon ([3]; pH 7.4, read-out: ka) [M⁻¹ s⁻¹]
CS(=O)(=O)CCNCc1ccc(-c2ccc3ncnc(Nc4ccc(OCc5cccc(F)c5)c(Cl)c4)c3c2)o1 [Lapatinib, reference compound] | 8 ± 1.4 | – | – | – | – | – | – | –
C=C(C)[C@@H]1CCC(C)=C[C@H]1c1c(O)cc(CCCCC)cc1O [CBD, cannabidiol] | 13.8 ± 1.7 | 38 ± 2 | 6.16 ± 0.25 | 6.33 ± 0.06 10^–3/s | – | – | – | –
CN(C)C/C=C/C(=O)Nc1cc2c(Nc3ccc(F)c(Cl)c3)ncnc2cc1O[C@H]1CCOC1 [Afatinib, reference compound] | 8.4 ± 0.9 | – | – | 9.95 ± 0.16 10^–3/s | – | – | – | –
CCCCCc1cc(O)c(C/C=C(\C)CCC=C(C)C)c(O)c1 [CBG, cannabigerol] | 16.6 ± 1 | 24.7 ± 2.6 | 17.1 ± 0.8 | 3.77 ± 0.02 10^–3/s | 2.21 ± 0.11 10^2/(M·s) | 221 | – | –
CCCCCc1cc(O)c2c(c1)OC(C)(C)c1ccc(C)cc1-2 [CBN, cannabinol] | – | 87.4 ± 1.7 | 26 ± 2.97 | 3.14 ± 0.09 10^–3/s | – | – | 3.14 × 10^–3 s^–1 | 122 ± 11
